Measured values taken from PubChem BioAssay.
The source made the active and inactive calls.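 The calls were made as follows, unless noted: active = mean duplicate activation above the buffer control mean plus 5 SD of those controls; inactive = the rest.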

What was measured:
[1] = thallium flux activation in parental CHO cells, counter-screen for KCNQ1 potentiator project (AID 493006;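 active = duplicate-averaged activation above buffer control mean plus 5 SD of those controls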); conditions: parental CHO-K1 cells, FluxOR thallium flux, at 10 µM; stronger effect = higher value
Procedure, shortened: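 Benchmarks – buffer and R-L3 controls · Assay system – untransfected host CHO-K1 cells with FluxOR thallium dye · Measure – fluorescence change ratio scaled 0% buffer, 100% R-L3 · Technique – kinetic thallium-flux fluorescence · Timing – overnight 37 °C plating, 90 min RT dye, 20 min compound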

[2] = molecular target: Potassium voltage-gated channel subfamily KQT member 1 (Homo sapiens) (UniProt P51787); test: KCNQ1 potassium channel potentiators, confirmation, FluxOR thallium flux, CHO cells, duplicates (AID 493007;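 active = potentiation averaged over duplicate wells exceeding buffer-only control mean by more than 3 SD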;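 as to outcome: cells depolarized by a potassium plus thallium sulfate stimulus after compound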); conditions: KCNQ1 cell line, FluxOR thallium flux fluorescence, at 10 µM; stronger effect = higher value, % of reference activator effect, buffer zero
Procedure, shortened: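 Material: CHO cells stably expressing the KCNQ1 potassium channel / Times: dye 90 min then compound 20 min, both at room temperature / Detection: kinetic thallium influx fluorescence with FluxOR dye, 10 s baseline, 110 s post-stimulus / Benchmarks: buffer-only wells as 0% and R-L3 activator as 100% / Replicates: each compound tested in duplicate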

[3] = molecular target: Potassium voltage-gated channel subfamily KQT member 2 (Rattus norvegicus) (UniProt O88943); test: rat KCNQ2 channel potentiation, selectivity assay for KCNQ1 potentiator project, KCNQ2-CHO-K1 cells (AID 493009;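 active = mean duplicate potentiation above the buffer control mean plus 5 SD of buffer wells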;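 also: assay conditions were tuned for KCNQ1 rather than KCNQ2 modulators; signal is max minus min fluorescence divided by baseline after thallium stimulus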); conditions: FluxOR thallium flux fluorescence, at 10 µM; stronger effect = higher value, scaled: buffer 0, activator control 100
[4] = molecular target: Potassium voltage-gated channel subfamily KQT member 1 (Homo sapiens) (UniProt P51787); test: KCNQ1 channel current potentiators, confirmation, orthogonal assay for KCNQ1 potentiator project, IonWorks patch clamp, KCNQ1-CHO cells (AID 493184;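 active = current rise at least 3 SD above the untreated control mean in each of two repeat wells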); conditions: automated patch clamp current, at 10 µM; stronger effect = higher value
Procedure, shortened: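 Probe or stimulus: depolarizing pulse to +40 mV from -90 mV; Material: CHO cells carrying KCNQ1; Compound: one dose, 10 µM final; Signal: automated voltage clamp, amphotericin B perforated patch; Read-out basis: percent current increase versus pre-compound level; Buffer or medium: pH 7.4 external bath; Replication: duplicates.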

[5] = molecular target: Potassium voltage-gated channel subfamily E member 1 (Homo sapiens) + Potassium voltage-gated channel subfamily KQT member 1 (Homo sapiens) (UniProt P15382+P51787); test: KCNQ1/KCNE1 complex potentiators, confirmation, selectivity assay for KCNQ1 potentiator project, thallium flux, CHO-K1 KCNQ1/E1 cells (AID 493186); conditions: FluxOR thallium flux, at 10 µM; stronger effect = higher value
Procedure, shortened: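 system = KCNQ1/E1-expressing stable CHO-K1 cell line | doses = single compound concentration per well | times = dye 90 min, compound 20 min, room temperature | measured by = FluxOR Tl+ flux fluorescence, kinetic read | evaluation = fluorescence rise relative to baseline, as percent of R-L3 response above buffer | controls = buffer and R-L3 | replicates = duplicate wells per compound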

Chain of Potassium voltage-gated channel subfamily E member 1 (Homo sapiens) + Potassium voltage-gated channel subfamily KQT member 1 (Homo sapiens) (P51787 whole entry, looked up): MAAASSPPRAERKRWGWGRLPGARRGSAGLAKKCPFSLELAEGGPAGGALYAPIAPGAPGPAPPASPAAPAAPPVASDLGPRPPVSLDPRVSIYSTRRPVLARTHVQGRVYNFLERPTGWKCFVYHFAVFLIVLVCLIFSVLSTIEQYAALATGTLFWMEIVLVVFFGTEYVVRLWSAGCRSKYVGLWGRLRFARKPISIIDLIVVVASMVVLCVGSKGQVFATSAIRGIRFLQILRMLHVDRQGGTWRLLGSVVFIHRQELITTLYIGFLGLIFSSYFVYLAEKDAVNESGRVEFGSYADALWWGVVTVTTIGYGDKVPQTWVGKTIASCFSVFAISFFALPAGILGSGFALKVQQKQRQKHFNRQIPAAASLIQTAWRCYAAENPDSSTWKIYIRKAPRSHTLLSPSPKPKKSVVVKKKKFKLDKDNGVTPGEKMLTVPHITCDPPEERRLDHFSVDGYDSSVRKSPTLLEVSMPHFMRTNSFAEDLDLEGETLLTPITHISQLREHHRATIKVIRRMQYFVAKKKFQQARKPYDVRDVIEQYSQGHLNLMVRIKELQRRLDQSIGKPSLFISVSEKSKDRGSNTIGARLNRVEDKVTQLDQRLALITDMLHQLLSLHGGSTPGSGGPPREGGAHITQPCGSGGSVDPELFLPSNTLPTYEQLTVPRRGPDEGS
Chain of Potassium voltage-gated channel subfamily KQT member 1 (Homo sapiens) (P51787 whole entry, looked up): as above
Chain of Potassium voltage-gated channel subfamily KQT member 2 (Rattus norvegicus) (O88943 whole entry, looked up): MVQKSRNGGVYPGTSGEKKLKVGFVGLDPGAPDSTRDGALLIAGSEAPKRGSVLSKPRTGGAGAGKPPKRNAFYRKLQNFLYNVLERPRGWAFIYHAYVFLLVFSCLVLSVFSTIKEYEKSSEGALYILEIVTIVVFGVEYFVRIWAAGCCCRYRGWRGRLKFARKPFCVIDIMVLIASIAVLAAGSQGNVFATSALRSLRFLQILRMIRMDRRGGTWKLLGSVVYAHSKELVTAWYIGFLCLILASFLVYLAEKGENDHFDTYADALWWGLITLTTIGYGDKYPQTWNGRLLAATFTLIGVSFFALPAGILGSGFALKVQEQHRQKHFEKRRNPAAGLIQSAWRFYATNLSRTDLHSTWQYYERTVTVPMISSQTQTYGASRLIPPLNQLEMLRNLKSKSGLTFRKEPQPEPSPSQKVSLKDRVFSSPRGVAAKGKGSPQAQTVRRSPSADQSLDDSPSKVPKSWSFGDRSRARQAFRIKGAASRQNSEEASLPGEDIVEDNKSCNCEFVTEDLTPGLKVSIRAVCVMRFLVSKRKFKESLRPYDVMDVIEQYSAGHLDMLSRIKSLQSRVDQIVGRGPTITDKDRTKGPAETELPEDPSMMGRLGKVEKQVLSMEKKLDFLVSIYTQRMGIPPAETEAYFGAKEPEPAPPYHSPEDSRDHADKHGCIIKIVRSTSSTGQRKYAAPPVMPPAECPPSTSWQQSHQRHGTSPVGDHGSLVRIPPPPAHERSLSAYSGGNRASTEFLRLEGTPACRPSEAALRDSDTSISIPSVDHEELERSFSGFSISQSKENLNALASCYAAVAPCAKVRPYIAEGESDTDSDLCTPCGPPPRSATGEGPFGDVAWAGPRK

COCCn1c(C)cc(C(=O)COC(=O)c2ccc([N+](=O)[O-])o2)c1C
inactive: outcome [1] | outcome [3] | outcome [4] | outcome [5]
active: potentiation [2] 22.5%

O=C(O)c1cc2cc(F)ccc2[nH]1
inactive: outcome [1] | outcome [2] | outcome [3] | outcome [4] | outcome [5]

Cc1cccc(C(=O)O/N=C(\N)c2cccc([N+](=O)[O-])c2)c1
inactive: outcome [1] | outcome [2] | outcome [3] | outcome [4] | outcome [5]

C=CCNC(=S)Nc1nc2c(cc1C(=O)OCC)CCCC2
active: potentiation [2] 39%
inactive: outcome [1] | outcome [3] | outcome [4] | outcome [5]

CC12CCC(C(=O)N(CSC(=S)N/N=C\c3ccccc3)C1=O)C2(C)C (stereo not given)
inactive: outcome [1] | outcome [3] | outcome [4] | outcome [5]
active: potentiation [2] 33.5%

CN1C(=O)c2ccc(NC(=O)c3c(F)c(F)c(F)c(F)c3F)cc2C1=O
inactive: outcome [1] | outcome [3] | outcome [4] | outcome [5]
active: potentiation [2] 25.5%

CC(=O)Nc1ccc(/C=N/NC(=O)c2cccc(S(=O)(=O)N3CCOCC3)c2)cc1
inactive: outcome [1] | outcome [2] | outcome [3] | outcome [4] | outcome [5]

COc1ccccc1N1CCN(C(=O)C2CCN(C(=O)c3cccc(Cl)c3)CC2)CC1
inactive: outcome [1] | outcome [2] | outcome [3] | outcome [4] | outcome [5]

Cc1nc(-c2ccc(NC(=O)Cc3ccccc3)cc2)cs1
inactive: outcome [1] | outcome [2] | outcome [3] | outcome [4] | outcome [5]

O=C(Nc1nnc(-c2ccccc2)o1)c1cc(Cl)sc1Cl
active: potentiation [3] 148%
inactive: outcome [1] | outcome [2] | outcome [4] | outcome [5]

O=C(Nc1nnc(-c2ccco2)o1)c1ccc(Cl)cc1
inactive: outcome [1] | outcome [2] | outcome [4] | outcome [5]
active: potentiation [3] 148%

CCC1=NN2C(=N)/C(=C/c3ccc(OS(=O)(=O)c4ccccc4)c(OC)c3)C(=O)N=C2S1
inactive: outcome [1] | outcome [2] | outcome [3] | outcome [4] | outcome [5]

Cc1cc(C)c2c(n1)nn1c(NCCCN(C)C)cc(C)nc21
inactive: outcome [1] | outcome [2] | outcome [3] | outcome [4] | outcome [5]

CS(=O)(=O)N1CCc2cc(-c3csc(NC(=O)C(c4ccccc4)c4ccccc4)n3)ccc21
inactive: outcome [1] | outcome [2] | outcome [3] | outcome [4] | outcome [5]

CCOC(=O)c1c(N)sc(N)c1C(=O)OCC
inactive: outcome [1] | outcome [2] | outcome [4] | outcome [5]
active: potentiation [3] 170%

O=C(Nc1nc(-c2cc(F)ccc2F)cs1)c1ccccn1
inactive: outcome [1] | outcome [2] | outcome [3] | outcome [4] | outcome [5]

O=C(NC(=S)Nc1ccccc1)c1cncc(C#Cc2ccccc2)c1
active: potentiation [2] 37%
inactive: outcome [1] | outcome [3] | outcome [4] | outcome [5]

Cc1[nH]nc(SCC(=O)N2CCCCC2)c1[N+](=O)[O-]
inactive: outcome [1] | outcome [2] | outcome [3] | outcome [4] | outcome [5]

CC(=O)/C=C/c1ccc2ccccc2n1
inactive: outcome [1] | outcome [2] | outcome [3] | outcome [4] | outcome [5]

CCOC(=O)N1CCN(C(=S)NC(=O)c2ccc(F)c(F)c2)CC1
inactive: outcome [1] | outcome [2] | outcome [3] | outcome [4] | outcome [5]

Fc1ccc(/C=N/n2c(C3CCCCC3)n[nH]c2=S)cc1
inactive: outcome [1] | outcome [2] | outcome [3] | outcome [4] | outcome [5]

COC(=O)c1sccc1NC(=O)CSc1ccccc1NS(=O)(=O)c1cc(Cl)ccc1Cl
inactive: outcome [1] | outcome [2] | outcome [3] | outcome [4] | outcome [5]

Cc1ccc(S(=O)(=O)Nc2cccc3ncccc23)s1
inactive: outcome [1] | outcome [4] | outcome [5]
active: potentiation [2] 19.5% | potentiation [3] 168%

COc1ccc(C2(C)CC(C)(C)Nc3ccccc32)cc1 (stereo not given)
inactive: outcome [1] | outcome [3] | outcome [4] | outcome [5]
active: potentiation [2] 68.5%

CC(C)Oc1cccc(C(=O)NC(=S)N2CCN(c3ccc(C(F)(F)F)cc3[N+](=O)[O-])CC2)c1
inactive: outcome [1] | outcome [4] | outcome [5]
active: potentiation [2] 35.5% | potentiation [3] 144%

COC(=O)N/N=C/c1cc(C)n(-c2ccc(Br)cc2)c1C
inactive: outcome [1] | outcome [2] | outcome [3] | outcome [4] | outcome [5]

CCOC(=O)N1CCC(NC(=O)c2cc(C(=O)NCc3ccc(F)cc3)ccc2CO)CC1
inactive: outcome [1] | outcome [2] | outcome [3] | outcome [4] | outcome [5]

COc1cc2c(cc1NC(=O)CSc1nnc(COc3ccc(Cl)cc3)n1C)oc1ccccc12
inactive: outcome [1] | outcome [3] | outcome [4] | outcome [5]
active: potentiation [2] 49.5%

Cc1ccc(-c2nc(=S)c3c(n2Cc2ccco2)CC(C)(C)OC3)cc1
inactive: outcome [1] | outcome [2] | outcome [3] | outcome [4] | outcome [5]

Cc1cccc(OCc2n[nH]c(=S)n2C2CCCCC2)c1
inactive: outcome [1] | outcome [2] | outcome [3] | outcome [4] | outcome [5]

Cc1ccc(OCCn2c(=S)[nH]c3ccccc32)c(C(C)C)c1
active: potentiation [2] 119%
inactive: outcome [1] | outcome [3] | outcome [4] | outcome [5]

Cc1cccc(NC(=S)c2nc3ccccc3s2)c1
active: potentiation [2] 146% | potentiation [3] 219%
inactive: outcome [1] | outcome [4] | outcome [5]

O=C(NNc1cc(N2CCOCC2)nc(N2CCOCC2)n1)C12CC3CC(CC(C3)C1)C2
active: potentiation [2] 51%
inactive: outcome [1] | outcome [3] | outcome [4] | outcome [5]

S=c1nc[nH]c2c1sc1nc(N3CCOCC3)c3c(c12)CCCC3
active: potentiation [2] 105%
inactive: outcome [1] | outcome [3] | outcome [4] | outcome [5]

CCn1c2ccccc2c2cc(CC(N)=O)ccc21
inactive: outcome [1] | outcome [2] | outcome [3] | outcome [4] | outcome [5]

C=CS(=O)(=O)c1sc(Cl)c(N2CCOCC2)c1[N+](=O)[O-]
inactive: outcome [1] | outcome [3] | outcome [4] | outcome [5]
active: potentiation [2] 19%

CCCc1cc(=O)[nH]c(SCC(=O)Nc2ccc(Br)cc2Br)n1
inactive: outcome [1] | outcome [2] | outcome [3] | outcome [4] | outcome [5]

COc1ccc(C(=O)NC(=S)NNC(=O)c2ccc(C)cc2)cc1
active: potentiation [2] 142% | potentiation [3] 250% | activation [5] 62.3%
inactive: outcome [1] | outcome [4]

COc1ccc(C(=O)NNC(=O)C(=O)NCc2ccccc2)cc1
inactive: outcome [1] | outcome [4] | outcome [5]
active: potentiation [2] 29% | potentiation [3] 144%

Fc1ccc(-n2cc(-c3ccccc3)c3c(=S)nc[nH]c32)cc1
active: potentiation [2] 108%
inactive: outcome [1] | outcome [3] | outcome [4] | outcome [5]

CCN(CC(=O)Nc1c(F)cccc1F)C(=O)C1CCN(C(=O)c2ccc(Cl)cc2)CC1
inactive: outcome [1] | outcome [2] | outcome [3] | outcome [4] | outcome [5]

CCOc1cccc(/C=N/NC(=O)C2CCCC2)c1O
inactive: outcome [1] | outcome [2] | outcome [3] | outcome [4] | outcome [5]

Cc1ccc(C(=O)CC(=O)c2ccc(C)cc2O)cc1
inactive: outcome [1] | outcome [2] | outcome [3] | outcome [4] | outcome [5]

CC(NC(=O)c1ccccc1Cl)C1CC2CCC1C2 (stereo not given)
inactive: outcome [1] | outcome [2] | outcome [3] | outcome [4] | outcome [5]

O=C(Nc1ccc(Cl)cc1C(F)(F)F)C(Sc1cccc[n+]1[O-])c1ccccc1 (stereo not given)
inactive: outcome [1] | outcome [2] | outcome [3] | outcome [4] | outcome [5]

Oc1oc(-c2ccccc2)nc1/C=N/c1nccs1
active: potentiation [2] 29.5%
inactive: outcome [1] | outcome [3] | outcome [4] | outcome [5]

O=C(NC(=S)NCCc1ccccc1)c1ccco1
inactive: outcome [1] | outcome [2] | outcome [3] | outcome [4] | outcome [5]

CSCC(C)N1CCC(n2nccc2NC(=O)CCOc2ccccc2)CC1 (stereo not given)
inactive: outcome [1] | outcome [2] | outcome [3] | outcome [4] | outcome [5]

COc1ccc(NC(=O)CN2CCN(C3c4ccccc4-c4ccccc43)CC2)cc1
inactive: outcome [1] | outcome [2] | outcome [3] | outcome [4] | outcome [5]

OCCN1CCN(c2nc(-c3ccccc3)nc3c2oc2ccccc23)CC1
inactive: outcome [1] | outcome [2] | outcome [3] | outcome [4] | outcome [5]

Cc1nn(Cc2ccc(Cl)cc2)c(C)c1NC(=O)c1cc(-c2ccco2)on1
inactive: outcome [1] | outcome [2] | outcome [3] | outcome [4] | outcome [5]

O=C(NCCCN1CCCC1)c1ccc2c(c1)N(Cc1ccccc1)CCS2
inactive: outcome [1] | outcome [2] | outcome [3] | outcome [4] | outcome [5]

CCc1ccc2oc(C(=O)NC3CCS(=O)(=O)C3)cc(=O)c2c1 (stereo not given)
inactive: outcome [1] | outcome [2] | outcome [3] | outcome [4] | outcome [5]

COc1cccc(C2C3=C(N=c4s/c(=C\c5ccc(OCC(=O)O)cc5)c(=O)n42)c2ccccc2CC3)c1 (stereo not given)
inactive: outcome [1] | outcome [3] | outcome [4] | outcome [5]
active: potentiation [2] 53%

O=C(Nc1ccccc1Br)c1ccccc1-c1ccccc1
active: potentiation [2] 29.5%
inactive: outcome [1] | outcome [3] | outcome [4] | outcome [5]

O=C(CSc1ccccn1)N1CCN(S(=O)(=O)c2ccc(Cl)cc2)CC1
inactive: outcome [1] | outcome [2] | outcome [3] | outcome [4] | outcome [5]

CC(=O)C[C@H]1c2cc(C(F)(F)F)ccc2S(=O)(=O)N1C1CCCCC1
inactive: outcome [1] | outcome [3] | outcome [4] | outcome [5]
active: potentiation [2] 74%

Cc1sc2ncnc(N3CCN(Cc4ccccc4)CC3)c2c1-c1ccccc1
active: potentiation [2] 184%
inactive: outcome [1] | outcome [3] | outcome [4] | outcome [5]

CC(C)CC(=O)Nc1nnc(SCC(=O)NCc2ccco2)s1
inactive: outcome [1] | outcome [2] | outcome [3] | outcome [4] | outcome [5]

O=c1c2ccccc2oc2cc(NCCCN3CCOCC3)ccc12
active: potentiation [2] 29.5%
inactive: outcome [1] | outcome [3] | outcome [4] | outcome [5]
